In ChEMBL document CHEMBL1122058, “Agents for the treatment of brain injury. 1. (Aryloxy)alkanoic acids” (J Med Chem, 1982):
Active and inactive are the calls of the source. No cut-off for these calls is given here.

Tests used:
Felis catus [1] = assay: Mortality of animals recorded as the number of animals dead out of the total animals (18) taken for the study at dose 30 mg/kg given q.i.d.; assay type: functional
In short: (§1)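 Adult conditioned cats (2.5–4 kg) under iv methohexital (13.25 mg/kg, plus 2.75 mg/kg if needed) received machine-induced acceleration/deceleration head injury. Forty min later they were paralysed with gallamine and ventilated with 6% O2/94% N2 for 60 min (arterial pO2 23 ± 1 torr). Drug was given iv 20 min post-injury, before hypoxemia. Mortality was scored as dead/total, chi-square tested.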

[2] = Distribution coefficient (D %) between octanol and buffer of pH 7.4; assay type: physicochemical; conditions: octanol/water
Felis catus [3] = assay: Mortality of animals recorded as the number of animals dead out of the total animals (16) taken for the study at dose 1 mg/kg given q.i.d.; assay type: functional
Felis catus [4] = species: Felis catus; assay: In vitro inhibition of HCO3- stimulated swelling in cat cerebrocortical tissue slice; assay type: functional; conditions: read-out: I 50
In short: (§2)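 Cat cerebral cortex slices (~150 mg, 0.5 mm) incubated aerobically 60 min at 37 °C in K+-rich (27 mM) Hepes-buffered saline-glucose with test compound as Na salt. HCO3- (NaHCO3 or TEAB) added from sidearm at 20 min to 10 mM final; HCO3- flasks gassed with 2.5% CO2/97.5% O2. Swelling by reweighing; Na+/K+ by flame photometry, Cl- by amperometric titration. Units: per g initial fresh weight; means ± SE, Student's t test.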

[5] = Dissociation constant (pKa) (determined in 30% EtOH); assay type: physicochemical
Pan troglodytes [6] = species: Pan troglodytes; assay: Relative salidiuretic efficacy was scored in chimpanzee; weak; assay type: functional, organism-based; conditions: Urine
Canis familiaris [7] = species: Canis familiaris; assay: Relative salidiuretic efficacy was scored in dog; moderate; assay type: functional, organism-based; conditions: Canis lupus familiaris; Urine
Homo sapiens [8] = species: Homo sapiens; assay: Relative salidiuretic efficacy was scored in human; moderate; assay type: functional, organism-based; conditions: Urine
Rattus norvegicus [9] = species: Rattus norvegicus; assay: Relative salidiuretic efficacy was scored in Rat; weak; assay type: functional, organism-based; conditions: Urine
Rattus norvegicus [10] = species: Rattus norvegicus; assay: Relative salidiuretic efficacy was scored in Rat; Marginal; assay type: functional, organism-based; conditions: Urine
Canis familiaris [11] = species: Canis familiaris; assay: Relative salidiuretic efficacy was scored in dog; Marginal; assay type: functional, organism-based; conditions: Canis lupus familiaris; Urine
Felis catus [12] = assay: Mortality of animals recorded as the number of animals dead out of the total animals (39) taken for the study at dose 1 mg/kg; assay type: functional; in short: as §1
Pan troglodytes [13] = species: Pan troglodytes; assay: Relative salidiuretic efficacy was scored in chimpanzee; very marked; assay type: functional, organism-based; conditions: Urine
Canis familiaris [14] = species: Canis familiaris; assay: Relative salidiuretic efficacy was scored in dog; very marked; assay type: functional, organism-based; conditions: Canis lupus familiaris; Urine
Homo sapiens [15] = species: Homo sapiens; assay: Relative salidiuretic efficacy was scored in human; very marked; assay type: functional, organism-based; conditions: Urine
Pan troglodytes [16] = species: Pan troglodytes; assay: Relative salidiuretic efficacy was scored in chimpanzee; moderate; assay type: functional, organism-based; conditions: Urine
Felis catus [17] = assay: Mortality of animals recorded as the number of animals dead out of the total animals (16) taken for the study at dose 1 mg/kg; assay type: functional; in short: as §1
Rattus norvegicus [18] = species: Rattus norvegicus; assay: Relative salidiuretic efficacy was scored in Rat; inactive; assay type: functional, organism-based; conditions: Urine
Felis catus [19] = assay: Relative salidiuretic efficacy was scored in cat upon intravenous administration of 20 mg/kg of Na salt; inactive; assay type: functional, organism-based; design: dose 20 mg/kg; conditions: Urine
Felis catus [20] = species: Felis catus; assay: In vitro inhibition of HCO3- stimulated swelling in cat cerebrocortical tissue slice; At no concentration was swelling inhibited 100%; assay type: functional; conditions: read-out: I 50; in short: as §2
Canis familiaris [21] = species: Canis familiaris; assay: Relative salidiuretic efficacy was scored in dog; marked; assay type: functional, organism-based; conditions: Canis lupus familiaris; Urine
Felis catus [22] = assay: Mortality of animals recorded as the number of animals dead out of the total animals (22) taken for the study at dose 1 mg/kg; assay type: functional; in short: as §1
Rattus norvegicus [23] = species: Rattus norvegicus; assay: Relative salidiuretic efficacy was scored in Rat; very marked; assay type: functional, organism-based; conditions: Urine
Rattus norvegicus [24] = species: Rattus norvegicus; assay: Relative salidiuretic efficacy was scored in Rat; moderate; assay type: functional, organism-based; conditions: Urine

SMILES	Distribution [2] [%]	IC50 (Felis catus [4]) [µM]	pKa [5]	further results
C[C@H]1CC2C(C(O)CC3(C)C2CC[C@]3(O)C(=O)COC(=O)CCC(=O)[O-])C2(C)C=CC(=O)C=C12.[Na+] (stereo partly drawn)				Mortality (Felis catus [1]): 9
CC(=O)Nc1nnc(S(N)(=O)=O)s1 [ACETAZOLAMIDE]	22	2000		Mortality (Felis catus [3]): 8
C=C(CC)C(=O)c1ccc(OCC(=O)O)c(Cl)c1Cl [ETHACRYNIC ACID]	61	1		Mortality (Felis catus [12]): 14; Relative salidiuretic activity (Rattus norvegicus [10]): Marginal; Relative salidiuretic activity (Pan troglodytes [13]): Marginal; Relative salidiuretic activity (Canis familiaris [14]): Marginal; Relative salidiuretic activity (Homo sapiens [15]): Marginal
C[C@]1(C2CCCC2)Cc2cc(OCCCC(=O)O)c(Cl)c(Cl)c2C1=O	99	0.01	5.7	Mortality (Felis catus [17]): 5; Relative salidiuretic activity (Rattus norvegicus [18]): inactive; Relative salidiuretic activity (Felis catus [19]): inactive
CC1(c2ccccc2)Cc2cc(OCC(=O)O)c(Cl)c(Cl)c2C1=O (racemic) [INDACRINONE]	84	1	3.7	Relative salidiuretic activity (Canis familiaris [21]): marked; Mortality (Felis catus [22]): 8; Relative salidiuretic activity (Rattus norvegicus [23]): marked; Relative salidiuretic activity (Pan troglodytes [13]): marked; Relative salidiuretic activity (Homo sapiens [15]): marked
CCCC[C@]1(C2CCCC2)Cc2cc(OCCCC(=O)O)c(Cl)c(Cl)c2C1=O	99.9	1	4.4	Relative salidiuretic activity (Rattus norvegicus [18]): inactive
NS(=O)(=O)c1cc(C(=O)O)c(NCc2ccco2)cc1Cl [FUROSEMIDE]	28	10		Relative salidiuretic activity (Rattus norvegicus [23]): Active; Relative salidiuretic activity (Pan troglodytes [13]): Active; Relative salidiuretic activity (Canis familiaris [14]): Active; Relative salidiuretic activity (Homo sapiens [15]): Active

Now from value to molecule, other results behind:

Distribution [2] [%]	IC50 (Felis catus [4]) [µM]	pKa [5]	SMILES	further results
100	> 10	6.2	CC1(C2CCCC2)Cc2cc(OCc3ccc(C(=O)O)cc3)c(Cl)c(Cl)c2C1=O (racemic)	
98.6	> 100	3.7	CC(C)(Oc1cc2c(c(Cl)c1Cl)C(=O)C(C)(C1CCCC1)C2)C(=O)O (racemic)	
83	10	3.9	O=C(O)COc1cc2c(c(Cl)c1Cl)C(=O)C(C1CCCC1)C2 (racemic)	Relative salidiuretic activity (Pan troglodytes [6]): moderate; Relative salidiuretic activity (Canis familiaris [7]): moderate; Relative salidiuretic activity (Homo sapiens [8]): moderate; Relative salidiuretic activity (Rattus norvegicus [9]): moderate
99	0.25	5.7	C[C@@]1(C2CCCC2)Cc2cc(OCCCC(=O)O)c(Cl)c(Cl)c2C1=O	Relative salidiuretic activity (Rattus norvegicus [10]): inactive; Relative salidiuretic activity (Canis familiaris [11]): inactive
91	0.001	3.8	CC1(Cc2ccccc2)Cc2cc(OCC(=O)O)c(Cl)c(Cl)c2C1=O (racemic)	Relative salidiuretic activity (Pan troglodytes [16]): Marginal; Relative salidiuretic activity (Rattus norvegicus [10]): Marginal; Relative salidiuretic activity (Canis familiaris [11]): Marginal
98.6		3.8	CC1(C2CCCC2)Cc2cc(OC3(C(=O)O)CCC3)c(Cl)c(Cl)c2C1=O (racemic)	IC50 (Felis catus [20]): 1 µM
97	0.001	3.9	CCC1(C2CCCC2)Cc2cc(OCC(=O)O)c(Cl)c(Cl)c2C1=O (racemic)	Relative salidiuretic activity (Rattus norvegicus [24]): moderate; Relative salidiuretic activity (Pan troglodytes [16]): moderate; Relative salidiuretic activity (Canis familiaris [7]): moderate
